Measured values from ChEMBL document CHEMBL3112476, “Inhibition of IκB kinase-β and IκB kinase-α by heterocyclic adamantyl arotinoids” (Bioorg Med Chem, 2014).

Key:
Jurkat = assay: Induction of apoptosis in human Jurkat cells assessed as activation of DEVDase at 5 uM after 4 hrs by fluorometric assay relative to control; type: functional
Procedure, shortened: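 Jurkat cells (20,000/well, 0.5% FBS RPMI) were treated 4 h with 5 µM compound and lysed 15 min in PIPES pH 7 buffer with NP-40, cytochalasin B and protease inhibitors. An equal volume of 2× caspase buffer containing 100 µM Ac-DEVD-AFC was added. AFC fluorescence (ex 390/em 510 nm) was read every 2 min for 1 h at 37 °C; the linear slope was taken as activity, expressed as fold over DMSO control. Data: 2 experiments, triplicate.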

[1] = Cytotoxicity against human Jurkat T cells assessed as cell viability at 4 uM after 24 hrs by CellTiter-Glo assay relative to control; type: functional; conditions: read-out: Activity
Procedure, shortened: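 Jurkat cells in 0.5% FBS RPMI were exposed to 4 µM compound or 0.1% DMSO for 24 h. Viability was read as ATP by CellTiter-Glo luminescence and expressed as percent of solvent control; below 60% counted as cell killing. Data: three experiments, triplicate.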

[2] = target: T1, Inhibitor of nuclear factor kappa-B kinase subunit alpha (Homo sapiens) (UniProt O15111); assay: Inhibition of recombinant IKKalpha (unknown origin) using ulight-IkappaomegaBalpha as substrate at 20 uM after 2 hrs by LANCE ultra TR-FRET assay relative to control
T1 sequence (whole entry): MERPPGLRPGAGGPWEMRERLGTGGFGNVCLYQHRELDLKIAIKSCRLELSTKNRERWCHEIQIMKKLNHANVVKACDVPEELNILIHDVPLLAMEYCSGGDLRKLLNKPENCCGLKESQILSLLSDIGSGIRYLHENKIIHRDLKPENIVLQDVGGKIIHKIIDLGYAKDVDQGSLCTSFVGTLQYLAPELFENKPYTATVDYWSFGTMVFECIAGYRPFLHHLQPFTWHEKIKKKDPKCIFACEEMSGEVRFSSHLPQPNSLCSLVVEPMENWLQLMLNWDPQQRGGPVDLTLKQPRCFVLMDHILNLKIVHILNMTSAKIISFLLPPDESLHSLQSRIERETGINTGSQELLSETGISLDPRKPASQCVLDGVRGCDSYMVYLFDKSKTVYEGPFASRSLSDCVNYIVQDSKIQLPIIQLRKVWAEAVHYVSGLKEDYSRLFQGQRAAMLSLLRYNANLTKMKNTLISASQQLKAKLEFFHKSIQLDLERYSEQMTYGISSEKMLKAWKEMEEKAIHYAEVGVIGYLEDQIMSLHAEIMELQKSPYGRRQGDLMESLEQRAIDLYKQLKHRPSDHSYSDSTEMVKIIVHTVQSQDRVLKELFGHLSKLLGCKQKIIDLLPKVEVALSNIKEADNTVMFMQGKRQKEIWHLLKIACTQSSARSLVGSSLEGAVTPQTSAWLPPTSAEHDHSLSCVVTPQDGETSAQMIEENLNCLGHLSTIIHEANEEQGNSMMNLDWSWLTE
Procedure, shortened: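 Recombinant IKKα (4 nM), IKKβ (1 nM) or IKKε (2 nM) in 50 mM Hepes pH 7.4, 10 mM MgCl2, 1 mM EGTA, 2 mM DTT, 0.01% Tween-20. Substrate was 50 nM ULight-IκBα (IKKα/β) or ULight-rpS6 (IKKε); ATP was 1.25 µM (α/β) or 5 µM (ε). Compound was tested at 20 µM. Incubation was 1 h (IKKβ) or 2 h (IKKα/ε) at room temperature, stopped with 20 mM EDTA plus 2 nM Eu-anti-phospho antibody, then TR-FRET 665/615 nm. Results are percent inhibition versus solvent; 3–4 experiments, triplicate.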

[3] = target: T2, Inhibitor of nuclear factor kappa-B kinase subunit epsilon (Homo sapiens) (UniProt Q14164); assay: Inhibition of recombinant IKKepsilon (unknown origin) using ulight-rpS6 as substrate at 20 uM after 2 hrs by LANCE ultra TR-FRET assay relative to control
T2 sequence (whole entry): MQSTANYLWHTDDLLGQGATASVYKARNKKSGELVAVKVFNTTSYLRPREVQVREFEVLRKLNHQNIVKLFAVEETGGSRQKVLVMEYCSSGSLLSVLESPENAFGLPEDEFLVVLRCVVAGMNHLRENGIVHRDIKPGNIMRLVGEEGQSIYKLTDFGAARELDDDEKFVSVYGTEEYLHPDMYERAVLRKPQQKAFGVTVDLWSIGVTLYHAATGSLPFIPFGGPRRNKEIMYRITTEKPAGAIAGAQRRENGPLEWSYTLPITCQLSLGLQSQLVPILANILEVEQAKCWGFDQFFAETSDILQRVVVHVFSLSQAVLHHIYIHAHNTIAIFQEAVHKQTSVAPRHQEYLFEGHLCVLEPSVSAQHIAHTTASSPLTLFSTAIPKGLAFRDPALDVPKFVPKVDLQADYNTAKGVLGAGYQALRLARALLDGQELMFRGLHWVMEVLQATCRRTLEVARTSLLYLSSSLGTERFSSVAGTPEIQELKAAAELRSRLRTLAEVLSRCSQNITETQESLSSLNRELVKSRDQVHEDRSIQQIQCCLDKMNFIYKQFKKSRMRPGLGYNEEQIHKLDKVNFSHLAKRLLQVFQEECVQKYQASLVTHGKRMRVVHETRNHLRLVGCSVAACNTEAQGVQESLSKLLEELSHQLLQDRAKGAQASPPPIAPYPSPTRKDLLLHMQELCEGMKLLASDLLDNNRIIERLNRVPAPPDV

[4] = target: T3, Inhibitor of nuclear factor kappa-B kinase subunit beta (Homo sapiens) (UniProt O14920); assay: Inhibition of recombinant IKKbeta (unknown origin) using ulight-IkappaomegaBalpha as substrate at 20 uM after 1 hr by LANCE ultra TR-FRET assay relative to control
T3 sequence (whole entry): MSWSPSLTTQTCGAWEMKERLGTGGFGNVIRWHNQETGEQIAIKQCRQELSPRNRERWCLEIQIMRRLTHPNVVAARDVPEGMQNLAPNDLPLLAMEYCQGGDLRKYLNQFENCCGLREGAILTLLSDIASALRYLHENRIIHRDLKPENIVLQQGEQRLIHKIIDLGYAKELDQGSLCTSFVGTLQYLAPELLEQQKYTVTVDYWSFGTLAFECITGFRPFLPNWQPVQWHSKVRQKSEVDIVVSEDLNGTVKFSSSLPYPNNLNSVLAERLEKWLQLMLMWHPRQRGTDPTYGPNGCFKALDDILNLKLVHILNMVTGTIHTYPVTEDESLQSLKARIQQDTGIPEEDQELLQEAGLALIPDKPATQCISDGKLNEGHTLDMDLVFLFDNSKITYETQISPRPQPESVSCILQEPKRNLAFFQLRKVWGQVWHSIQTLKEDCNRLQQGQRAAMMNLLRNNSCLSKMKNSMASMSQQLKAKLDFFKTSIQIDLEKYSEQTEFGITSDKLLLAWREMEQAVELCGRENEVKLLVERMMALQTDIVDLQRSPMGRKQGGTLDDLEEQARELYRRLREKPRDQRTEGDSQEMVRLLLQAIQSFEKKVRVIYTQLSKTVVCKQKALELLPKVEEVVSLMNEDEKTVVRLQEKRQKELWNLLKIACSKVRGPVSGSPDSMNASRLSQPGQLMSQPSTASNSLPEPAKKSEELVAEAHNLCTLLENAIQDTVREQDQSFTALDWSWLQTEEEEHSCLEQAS

[5] = target: T4, Retinoic acid receptor alpha (Homo sapiens, UniProt P10276); assay: Inverse agonist activity at RARalpha (unknown origin)
T4 sequence (P10276 whole entry): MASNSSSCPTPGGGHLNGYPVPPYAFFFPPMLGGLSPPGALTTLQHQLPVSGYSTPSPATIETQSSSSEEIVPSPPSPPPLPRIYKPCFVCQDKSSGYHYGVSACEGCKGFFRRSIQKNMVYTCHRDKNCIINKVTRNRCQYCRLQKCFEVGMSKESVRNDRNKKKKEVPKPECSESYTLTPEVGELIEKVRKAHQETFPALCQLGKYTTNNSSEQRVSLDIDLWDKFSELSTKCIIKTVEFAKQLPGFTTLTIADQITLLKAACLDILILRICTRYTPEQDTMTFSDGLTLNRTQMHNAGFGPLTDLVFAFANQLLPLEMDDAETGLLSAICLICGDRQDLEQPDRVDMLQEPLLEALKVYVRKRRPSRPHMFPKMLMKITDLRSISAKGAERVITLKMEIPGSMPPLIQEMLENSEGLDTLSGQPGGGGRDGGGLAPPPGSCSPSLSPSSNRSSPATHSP

[6] = target: T5, Retinoic acid receptor alpha (Homo sapiens) (UniProt P10276); assay: Antagonist activity at Gal4-fused RARalpha (unknown origin) transfected in HEK293 cells assessed as ATRA-induced transcriptional activity at 4 uM by luciferase/beta-galactosidase reporter gene assay relative to ATRA-treated control; type: cell-based; parameters: scale not given: the % may be the effect or the level left
T5 sequence (whole entry): T4 sequence (P10276 whole entry)
Procedure, shortened: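 Same Gal4-RARα HEK-293 UAS-luciferase system, stimulated with 0.1 µM atRA alone or with 4 µM compound (40-fold molar excess); 1 µM UVI2024 served as control antagonist. Background-subtracted luciferase was normalized to β-galactosidase and given as percent of atRA-stimulated cells. Data: 2–3 experiments, triplicate.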

[7] = target: T5, Retinoic acid receptor alpha (Homo sapiens); assay: Agonist activity at Gal4-fused RARalpha (unknown origin) transfected in HEK293 cells assessed as induction of transcriptional activity at 4 uM after 6 hrs by luciferase/beta-galactosidase reporter gene assay relative to control; type: cell-based
Procedure, shortened: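 Gal4-RARα or Gal4-RXRα (10 ng) plus 2 ng β-galactosidase vector, calcium phosphate transfection into HEK-293 cells carrying a 5×UAS luciferase reporter. After 16 h, cells were washed and given 5% charcoal-treated FBS medium, then rested 2 h. Stimulation was with 4 µM compound or 0.1% DMSO; controls were 1 µM atRA (RARα) or 1 µM CD3254 (RXRα). Harvest was at 6 h (RARα) or 24 h (RXRα). Luciferase/β-gal ratio was expressed as fold over unstimulated cells. Data: 2 experiments, triplicate.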

[8] = target: T6, Retinoic acid receptor RXR-alpha (Homo sapiens) (UniProt P19793); assay: Antagonist activity at recombinant GST-tagged RXRalpha LBD (unknown origin) assessed as inhibition of CD3254-induced fluorescein labeled D22 coactivator recruitment at 8 uM after 4 hrs by TR-FRET assay
T6 sequence (whole entry): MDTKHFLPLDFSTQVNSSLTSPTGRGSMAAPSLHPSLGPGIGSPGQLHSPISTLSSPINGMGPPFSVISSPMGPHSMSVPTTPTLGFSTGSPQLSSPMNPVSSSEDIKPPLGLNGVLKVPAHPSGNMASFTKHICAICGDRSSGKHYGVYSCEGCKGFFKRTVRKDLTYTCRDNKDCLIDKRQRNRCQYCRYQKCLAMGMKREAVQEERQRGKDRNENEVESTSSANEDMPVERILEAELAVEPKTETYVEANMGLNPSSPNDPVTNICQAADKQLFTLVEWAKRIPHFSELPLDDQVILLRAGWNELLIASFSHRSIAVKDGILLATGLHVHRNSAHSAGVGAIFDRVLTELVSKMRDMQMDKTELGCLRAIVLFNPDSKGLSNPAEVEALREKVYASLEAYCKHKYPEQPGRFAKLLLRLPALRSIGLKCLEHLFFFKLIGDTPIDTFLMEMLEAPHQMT
Procedure, shortened: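 GST-RXRα LBD (5 nM) was incubated at room temperature with 150 nM fluorescein-D22 peptide in pH 7.4 Hepes binding buffer containing DTT, with a suboptimal concentration of CD3254 plus test ligand (≤1% DMSO). Terbium anti-GST antibody (2 nM) was the donor. The 520/495 nm TR-FRET ratio was read after 4 h and expressed as Delta F% versus controls lacking GST-RXRα.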

[9] = Cytotoxicity against human Jurkat T cells assessed as cell viability after 24 hrs by CellTiter-Glo assay; type: functional, cell-based
Procedure, shortened: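 Jurkat cells were seeded the day before treatment in RPMI with 0.5% FBS (10,000 cells/well). They were treated in triplicate across an 8-point dose series starting at 10 µM, with DMSO ≤0.1% as solvent control. ATP was measured by CellTiter-Glo luminescence after 24 h; a time-0 reading separated cytostatic from cytotoxic effects. IC50 was fitted from the curve.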

[10] = target: T7, Inhibitor of nuclear factor kappa-B kinase subunit beta (Homo sapiens, UniProt O14920); assay: Inhibition of recombinant IKKbeta (unknown origin) using ulight-IkappaomegaBalpha as substrate after 1 hr by LANCE ultra TR-FRET assay
T7 sequence (O14920 whole entry): T3 sequence (whole entry)

O=C(O)/C=C/c1ccc(-c2ccc(O)c(C34CC5CC(CC(C5)C3)C4)c2)c(Cl)c1
fold change (FC) (Jurkat): 74.3
viability at 4 µM [1]: 6.6%
inhibition [2]: 41.3%
inhibition [3]: 24.1%
inhibition [4]: 40.6%

CC1(C)CC=C(C#Cc2ccccc2)c2cc(/C=C/c3ccc(C(=O)O)cc3)ccc21
IC50 [5]: 0.114 µM
Activity [6]: 7.1%
fold change (FC) [7]: 1.3

CCCCCOc1cc2c(cc1-c1cc(/C=C/C(=O)O)ccc1O)C(C)(C)CCC2(C)C
inhibition [8]: 25%

COCCOCOc1ccc(C(=O)/C=C/c2ccc(C(=O)O)cc2)cc1C12CC3CC(CC(C3)C1)C2
fold change (FC) (Jurkat): 20.7
IC50 [9]: 3.33 µM
viability at 4 µM [1]: 28.5%
inhibition [2]: 56.3%
IC50 [10]: 11.8 µM
inhibition [3]: 15.8%
inhibition [4]: 43.9%

CC(=O)NCCCOc1cc(/C=C/C(=O)O)ccc1-c1ccc(O)c(C23CC4CC(CC(C4)C2)C3)c1
fold change (FC) (Jurkat): 6.1
viability at 4 µM [1]: 42.7%
inhibition [2]: 5%
inhibition [3]: 14.4%
inhibition [4]: 0%
